In ChEMBL document CHEMBL1136717, “Trypanocidal activity of conformationally restricted pentamidine congeners” (J Med Chem, 2003):
The source made the active and inactive calls. The calls are words filed in the database; no cut-off is given here.

Tests used:
Mus musculus [1] = assay: Ratio of number of cured to that of total after intraperitoneal administration (25 mg/kg) once a day for 3 days in mouse infected with Trypanosoma brucei (EATRO Lab 110); (0/3 of animals were cured); format: functional, organism-based
[2] = system: Trypanosoma brucei rhodesiense; assay: In vitro inhibitory concentration against mouse infected with Trypanosoma brucei rhodesiense (KETRI 269)
Trypanosoma brucei [3] = assay: Mean survival dose (25.0 mg/kg) after intraperitoneal administration once a day for 3 days in mouse infected with Trypanosoma brucei (EATRO Lab 110); Compound was toxic.; format: functional
How it was run: (§1)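 Female Swiss-Webster mice (20 g) infected ip with 2.5×10^5 trypanosomes from rat blood; treatment began 24 h later. Drug dissolved in distilled water, given ip once daily for 3 days, three mice per dose. Tail blood smears checked weekly. MSD is the mean survival of mice dying of infection, excluding cures. Cure means survival >30 days beyond the last control death with a clear smear.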

Nucleic Acid = assay: DNA binding affinity using poly(dA-dT).; format: nucleic-acid assay
How it was run: (§2)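 Thermal denaturation of calf thymus DNA or poly(dA-dT) at a 1:5 compound to base pair ratio. Binding affinity is reported as ΔTm, the shift in the midpoint (Tm) of the melting curve.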

Trypanosoma brucei [4] = assay: Mean survival dose (1.0 mg/kg) after intraperitoneal administration once a day for 3 days in mouse infected with Trypanosoma brucei (EATRO Lab 110); format: functional; how it was run: as §1
Calf thymus DNA = assay: DNA binding affinity using calf thymus DNA.; format: nucleic-acid assay; conditions: Bos taurus; how it was run: as §2
Trypanosoma brucei [5] = assay: In vitro inhibitory concentration against mouse infected with Trypanosoma brucei rhodesiense (kETRI 243As-10-3); format: functional, organism-based
Mus musculus [6] = assay: Ratio of number of cured to that of total after intraperitoneal administration (10.0 mg/kg) once a day for 3 days in mouse infected with Trypanosoma brucei (EATRO Lab 110); (3/3 of animals were cured); format: functional, organism-based
Mus musculus [7] = assay: Ratio of number of cured to that of total after intraperitoneal administration (1.0 mg/kg) once a day for 3 days in mouse infected with Trypanosoma brucei (EATRO Lab 110); (0/3 of animals were cured); format: functional, organism-based
Trypanosoma brucei [8] = assay: In vitro inhibitory concentration against mice infected with Trypanosoma brucei rhodesiense (KETRI 243).; format: functional, organism-based
Mus musculus [9] = assay: Ratio of number of cured to that of total after intraperitoneal administration (2.5 mg/kg) once a day for 3 days in mouse infected with Trypanosoma brucei (EATRO Lab 110); (3/3 of animals were cured); format: functional, organism-based
Mus musculus [10] = assay: Ratio of number of cured to that of total after intraperitoneal administration (5.0 mg/kg) once a day for 3 days in mouse infected with Trypanosoma brucei (EATRO Lab 110); (3/3 of animals were cured); format: functional, organism-based
Trypanosoma brucei [11] = assay: In vitro inhibitory concentration against mice infected with Trypanosoma brucei pentamidine-sensitive strain (EATRO Lab 110).; format: functional, organism-based
Mus musculus [12] = assay: Ratio of number of cured to that of total after intraperitoneal administration (10.0 mg/kg) once a day for 3 days in mouse infected with Trypanosoma brucei (EATRO Lab 110); (1/3 of animals were cured); format: functional, organism-based
Mus musculus [13] = assay: Ratio of number of cured to that of total after intraperitoneal administration (25 mg/kg) once a day for 3 days in mouse infected with Trypanosoma brucei (EATRO Lab 110);(3/3 of animals were cured); format: functional, organism-based
Mus musculus [14] = assay: Ratio of number of cured to that of total after intraperitoneal administration (5.0 mg/kg) once a day for 3 days in mouse infected with Trypanosoma brucei (EATRO Lab 110); (0/3 of animals were cured); format: functional, organism-based
Mus musculus [15] = assay: Ratio of number of cured to that of total after intraperitoneal administration (2.5 mg/kg) once a day for 3 days in mouse infected with Trypanosoma brucei (EATRO Lab 110); (0/3 of animals were cured); format: functional, organism-based
Trypanosoma brucei [16] = assay: Mean survival dose (5.0 mg/kg) after intraperitoneal administration once a day for 3 days in mouse infected with Trypanosoma brucei (EATRO Lab 110); format: functional; how it was run: as §1
Trypanosoma brucei [17] = assay: Mean survival dose (10.0 mg/kg) after intraperitoneal administration once a day for 3 days in mouse infected with Trypanosoma brucei (EATRO Lab 110); format: functional; how it was run: as §1
Trypanosoma brucei [18] = assay: Mean survival dose (2.5 mg/kg) after intraperitoneal administration once a day for 3 days in mouse infected with Trypanosoma brucei (EATRO Lab 110); format: functional; how it was run: as §1
Mus musculus [19] = assay: Ratio of number of cured to that of total after intraperitoneal administration (25 mg/kg) once a day for 3 days in mouse infected with Trypanosoma brucei (EATRO Lab 110); (3/3 of animals were cured); format: functional, organism-based
Mus musculus [20] = assay: Ratio of number of cured to that of total after intraperitoneal administration (2.5 mg/kg) once a day for 3 days in mouse infected with Trypanosoma brucei (EATRO Lab 110); (1/3 of animals were cured); format: functional, organism-based
Mus musculus [21] = assay: Ratio of number of cured to that of total after intraperitoneal administration (5.0 mg/kg) once a day for 3 days in mouse infected with Trypanosoma brucei (EATRO Lab 110); (2/3 of animals were cured); format: functional, organism-based
Mus musculus [22] = assay: Ratio of number of cured to that of total after intraperitoneal administration (1.0 mg/kg) once a day for 3 days in mouse infected with Trypanosoma brucei (EATRO Lab 110);(0/3 of animals were cured); format: functional, organism-based

c1cc(N2CCN(c3ccc(C4=NCCN4)cc3)CC2)ccc1C1=NCCN1
Ratio (Mus musculus [1]): inactive
IC50 [2]: 0.013 µM
MSD (Trypanosoma brucei [3]): 19.7 days
DNA binding (Nucleic Acid): 19.4 °C
MSD (Trypanosoma brucei [4]): 10.3 days
DNA binding (Calf thymus DNA): 15 °C
IC50 (Trypanosoma brucei [5]): 0.1 µM
Ratio (Mus musculus [6]): Active
Ratio (Mus musculus [7]): inactive
IC50 (Trypanosoma brucei [8]): 0.0135 µM
Ratio (Mus musculus [9]): Active
Ratio (Mus musculus [10]): Active
IC50 (Trypanosoma brucei [11]): 0.0185 µM

C(=C1CCN(Cc2ccc(C3=NCCN3)cc2)CC1)c1ccc(C2=NCCN2)cc1
IC50 [2]: 0.265 µM
DNA binding (Nucleic Acid): 19.4 °C
DNA binding (Calf thymus DNA): 17 °C
IC50 (Trypanosoma brucei [5]): 0.09 µM
IC50 (Trypanosoma brucei [8]): 0.465 µM
IC50 (Trypanosoma brucei [11]): 0.54 µM

c1cc(C2=NCCN2)ccc1CC1CCN(c2ccc(C3=NCCN3)cc2)CC1
IC50 [2]: 0.155 µM
DNA binding (Nucleic Acid): 33.9 °C
DNA binding (Calf thymus DNA): 21 °C
IC50 (Trypanosoma brucei [5]): 0.088 µM
IC50 (Trypanosoma brucei [8]): 0.185 µM
IC50 (Trypanosoma brucei [11]): 0.169 µM

C(=C1\CCCN(c2ccc(C3=NCCN3)cc2)C1)/c1ccc(C2=NCCN2)cc1
IC50 [2]: 0.088 µM
DNA binding (Nucleic Acid): 15.5 °C
DNA binding (Calf thymus DNA): 12 °C
IC50 (Trypanosoma brucei [5]): 0.084 µM
IC50 (Trypanosoma brucei [8]): 0.084 µM
IC50 (Trypanosoma brucei [11]): 0.071 µM

O=C(Nc1ccc(C2=NCCN2)cc1)C1C[C@H]1C(=O)Nc1ccc(C2=NCCN2)cc1 (stereo not given in full)
IC50 [2]: > 1 µM
DNA binding (Nucleic Acid): 9.6 °C
DNA binding (Calf thymus DNA): 6 °C
IC50 (Trypanosoma brucei [5]): 0.81 µM
IC50 (Trypanosoma brucei [8]): 0.44 µM
IC50 (Trypanosoma brucei [11]): > 1 µM

N=C(N)c1ccc(NC(=O)c2cccc(C(=O)Nc3ccc(C(=N)N)cc3)n2)cc1
IC50 [2]: > 1 µM
DNA binding (Nucleic Acid): 15.9 °C
DNA binding (Calf thymus DNA): 7.1 °C
IC50 (Trypanosoma brucei [5]): > 1 µM
IC50 (Trypanosoma brucei [8]): > 1 µM
IC50 (Trypanosoma brucei [11]): > 1 µM

N=C(N)c1ccc(OCCCCCOc2ccc(C(=N)N)cc2)cc1 [PENTAMIDINE]
IC50 [2]: 0.0032 µM
DNA binding (Nucleic Acid): 20.6 °C
DNA binding (Calf thymus DNA): 11.1 °C
IC50 (Trypanosoma brucei [5]): 0.005 µM
IC50 (Trypanosoma brucei [8]): 0.0031 µM
IC50 (Trypanosoma brucei [11]): 0.0008 µM

c1cc(N2CCCN(c3ccc(C4=NCCN4)cc3)CC2)ccc1C1=NCCN1
IC50 [2]: 0.155 µM
DNA binding (Nucleic Acid): 24 °C
MSD (Trypanosoma brucei [4]): 4.7 days
Ratio (Mus musculus [12]): Partially active
DNA binding (Calf thymus DNA): 15 °C
IC50 (Trypanosoma brucei [5]): 0.023 µM
Ratio (Mus musculus [13]): Active
Ratio (Mus musculus [14]): inactive
Ratio (Mus musculus [15]): inactive
Ratio (Mus musculus [7]): inactive
IC50 (Trypanosoma brucei [8]): 0.052 µM
MSD (Trypanosoma brucei [16]): 7.7 days
MSD (Trypanosoma brucei [17]): 14 days
MSD (Trypanosoma brucei [18]): 4.3 days
IC50 (Trypanosoma brucei [11]): 0.0275 µM

CC(C)(C)/N=C(\N)c1ccc(N2CCCN(c3ccc(/C(N)=N/C(C)(C)C)cc3)CC2)cc1
DNA binding (Nucleic Acid): 7.4 °C
DNA binding (Calf thymus DNA): 4.1 °C
IC50 (Trypanosoma brucei [5]): > 1 µM
IC50 (Trypanosoma brucei [8]): > 1 µM
IC50 (Trypanosoma brucei [11]): > 1 µM

N=C(NC1CC1)c1ccc(N2CCCN(c3ccc(C(=N)NC4CC4)cc3)CC2)cc1
DNA binding (Nucleic Acid): 23.6 °C
DNA binding (Calf thymus DNA): 15.3 °C
IC50 (Trypanosoma brucei [5]): 0.85 µM
IC50 (Trypanosoma brucei [8]): 0.81 µM
IC50 (Trypanosoma brucei [11]): 0.87 µM

CCCCNC(=N)c1ccc(N2CCCN(c3ccc(C(=N)NCCCC)cc3)CC2)cc1
DNA binding (Nucleic Acid): 13.3 °C
DNA binding (Calf thymus DNA): 11.8 °C
IC50 (Trypanosoma brucei [5]): 0.078 µM
IC50 (Trypanosoma brucei [8]): 0.079 µM
IC50 (Trypanosoma brucei [11]): 0.18 µM

N=C(NCCO)c1ccc(N2CCCN(c3ccc(/C(N)=N/CCO)cc3)CC2)cc1
DNA binding (Nucleic Acid): 14.7 °C
DNA binding (Calf thymus DNA): 11.1 °C
IC50 (Trypanosoma brucei [5]): > 1 µM
IC50 (Trypanosoma brucei [8]): > 1 µM
IC50 (Trypanosoma brucei [11]): > 1 µM

N=C(N)c1ccc(N2CCCN(c3ccc(C(=N)N)cc3)CC2)cc1
IC50 [2]: 0.0071 µM
DNA binding (Nucleic Acid): 23.1 °C
MSD (Trypanosoma brucei [4]): 8.3 days
DNA binding (Calf thymus DNA): 15 °C
IC50 (Trypanosoma brucei [5]): 0.0033 µM
Ratio (Mus musculus [6]): Active
Ratio (Mus musculus [19]): Active
Ratio (Mus musculus [20]): Partially active
IC50 (Trypanosoma brucei [8]): 0.00271 µM
MSD (Trypanosoma brucei [16]): 12 days
Ratio (Mus musculus [21]): Partially active
MSD (Trypanosoma brucei [18]): 16.5 days
Ratio (Mus musculus [22]): inactive
IC50 (Trypanosoma brucei [11]): 0.00215 µM

CC(C)/N=C(\N)c1ccc(N2CCCN(c3ccc(/C(N)=N/C(C)C)cc3)CC2)cc1
DNA binding (Nucleic Acid): 20 °C
DNA binding (Calf thymus DNA): 13.8 °C
IC50 (Trypanosoma brucei [5]): 0.125 µM
IC50 (Trypanosoma brucei [8]): 0.9 µM
IC50 (Trypanosoma brucei [11]): > 1 µM

c1cc(C2=NCCN2)ccc1CC1CCCN(c2ccc(C3=NCCN3)cc2)C1 (stereo not given)
IC50 [2]: 0.015 µM
DNA binding (Nucleic Acid): 14.1 °C
DNA binding (Calf thymus DNA): 9.9 °C
IC50 (Trypanosoma brucei [5]): 0.079 µM
IC50 (Trypanosoma brucei [8]): 0.085 µM
IC50 (Trypanosoma brucei [11]): 0.086 µM

N=C(N)c1ccc(OC[C@@H]2C[C@H]2COc2ccc(C(=N)N)cc2)cc1
IC50 [2]: 0.0155 µM
DNA binding (Nucleic Acid): 20.3 °C
DNA binding (Calf thymus DNA): 11.1 °C
IC50 (Trypanosoma brucei [5]): 0.00017 µM
IC50 (Trypanosoma brucei [8]): 0.045 µM
IC50 (Trypanosoma brucei [11]): 0.0094 µM
